Measurements from publication PMC4330091 (Bioorganic & medicinal chemistry, 2014).
Where two headings read alike, the source gives them in different places. Marks after values point to notes of the source that are not given here.

What was measured:
[1] = tested on: MCF-7 cells; conditions: ref 35 (Yared et al.); cited from earlier work
[2] = tested on: MCF-7 breast cancer cell line; test: MTT anti-proliferative assay on MCF-7; assay type: cell-based, human; conditions: read-out: IC50, MCF-7
[3] = tested on: MCF-10A non-tumorigenic human breast epithelial cell line; test: MTT anti-proliferative assay on MCF-10A; assay type: cell-based; conditions: read-out: IC50, MCF-10A
[4] = tested on: HT-29 colon cancer cell line; test: MTT anti-proliferative assay on HT-29; assay type: cell-based, human; conditions: read-out: IC50, HT-29
[5] = tested on: HT-29 colon cancer cell line; conditions: read-out: IC50, HT-29; MTT assay, 72 h drug exposure; cited from earlier work
[6] = tested on: MCF-7 breast cancer cell line; conditions: cited from earlier work; for IC50: read-out: IC50, MCF-7, MTT assay, 72 h drug exposure
[7] = Cyclic voltammetry in CH3CN; assay type: physicochemical; conditions: 0.1 M [NBu4n]PF6, 100 mV/s, vs Ag/AgCl
Outline: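 Test compound dissolved at 2 × 10⁻³ M in deoxygenated CH3CN with 0.1 M [NBuⁿ₄]PF₆ as supporting electrolyte; cyclic voltammograms recorded on these solutions.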

[8] = tested on: MCF-7; test: ROS production; assay type: cell-based, human; conditions: MCF-7, 72 h
[9] = CH3CN, vs Ag/AgCl, cited from earlier work
[10] = tested on: MCF-7 cells; test: Cytokinesis-block micronucleus assay; conditions: for % Binucleated cells (Mitotic rate) / Micronucleus (MNi) (mean ± SD): 72 h treatment; for % Binucleated cells (Mitotic rate): MCF-7, mean (SD); for increase in micronucleus forming activity compared to control (untreated cells): MCF-7; for Micronucleus (MNi) (mean ± SD): micronucleated cells in 500 binucleated MCF-7 cells
[11] = tested on: MCF-7 cells
[12] = tested on: MCF-10A non-tumorigenic human breast epithelial cell line; conditions: cited from earlier work
[13] = MTT assay, 72 h drug exposure, SD in parenthesis
[14] = ref 13. Dalton Trans. 40 (2011) 9557–9565
[15] = ref 14. J. Organometal. Chem 749 (2014) 204–214

For `C[C@]12CC[C@@H]3c4ccc(O)cc4CC[C@H]3[C@@H]1CC[C@@H]2O` [β-estradiol], the “increase in the micronucleus-forming activity” value [1] is listed as 3 fold.

For `O=C(O)Cc1ccc[cH-]1.[Fe+2].c1cc[cH-]c1` [Ferroceneacetic acid], the IC50 [2, 13] was 590 µM, the IC50 [3, 13] was 86 µM and the IC50 [4, 13] was 253 µM.

For `F[B-](F)(F)F.[Fe+3].c1cc[cH-]c1.c1cc[cH-]c1` [Ferricenium tetrafluoroborate], the IC50 [5] is given as 180 µM and the IC50 [6] is given as 150 µM.

`[Fe+2].c1cc[cH-]c1.c1cc[cH-]c1` [Fc/Fc^+, ferrocene] gave an E1/2 [7] of 454 mV, an Epa [7] of 494 mV and an Epc [7] of 414 mV. For the same molecule, the ΔE [7] was 80 mV.

In the case of `C[C@]12CC[C@@H]3c4ccc(OC(=O)[c-]5cccc5)cc4CC[C@H]3[C@@H]1CC[C@@H]2O.[Fe+2].c1cc[cH-]c1` [Fc-CO2-estradiol, ferrocenoyl 17β-hydroxy-estra-1,3,5(10)-trien-3-olate], the IC50 [5] is given as 24.4 µM, the IC50 [6] is given as 9 µM and the IC50 [3, 13] is given as 119 µM. For the same molecule, the “ROS production (in words)” value [8] was “significant increase”, the E1/2 [9, 14] was 756 mV and the Epa [9, 14] was 801 mV. For the same molecule, the Epc [9, 14] was 711 mV, the ΔE [9, 14] was 90 mV and the “% Binucleated cells (Mitotic rate)” value ([10]; 0.01 μM) was 33 (2) ^* %. For the same molecule, the “increase in micronucleus forming activity compared to control (untreated cells)” value (“increase … (untreated cells)” below) ([10]; 0.01 μM) was 3 fold, the “% Binucleated cells (Mitotic rate)” value ([10]; 0.1 μM) was 39 (9) ^* % and the “Micronucleus (MNi) (mean ± SD)” value ([10]; 0.1 μM) was 25. For the same molecule, the “increase … (untreated cells)” value ([10]; 0.1 μM) was 4 fold, the “% Binucleated cells (Mitotic rate)” value ([10]; 1 μM) was 34 (9) ^* % and the “Micronucleus (MNi) (mean ± SD)” value ([10]; 1 μM) was 29. The “increase … (untreated cells)” value ([10]; 1 μM) was 4 fold and the “increase in micronucleus-forming activity” value ([10]; concentration near IC50, MCF-7) was “up to 4 fold”.

With `O=C(Oc1ccc(-n2cccc2)cc1)[c-]1cccc1.O=C(Oc1ccc(-n2cccc2)cc1)[c-]1cccc1.[Fe+2]` [Fc-(CO2-Ph-4-Py)2, 1,1′-4-(1H-pyrrol-1-yl)phenyl ferrocenedicarboxylate] the E1/2 [7] was 910 mV, the Epa [7] was 958 mV and the Epc [7] was 862 mV. For the same molecule, the ΔE [7] was 96 mV, the “Micronucleus (MNi) (mean ± SD)” value [11] was 15 (1) ^** and the “increase … (untreated cells)” value [11] was “up to 5 fold”. The “increase in micronucleus-forming activity” value [11] was “up to 5 fold”, the IC50 [2, 13] was 45.5 µM and the IC50 [3, 13] was 298 µM. For the same molecule, the “ROS production (in words)” value [8] was “significant increase”, the “% Binucleated cells (Mitotic rate)” value ([10]; 0.1 μM) was 18 (7) ^* % and the “% Binucleated cells (Mitotic rate)” value ([10]; 1 μM) was 33 (13) ^* %. For the same molecule, the “% Binucleated cells (Mitotic rate)” value ([10]; 10 μM) was 25 (6) ^* % and the IC50 [4, 13] was 189 µM.

For `O=C(Oc1ccc(Br)cc1)[c-]1cccc1.[Fe+2].c1cc[cH-]c1` [Fc-CO2-Ph-4-Br, 4-bromophenyl ferrocenecarboxylate], the IC50 ([12]; read-out: IC50, MCF-10A, MTT assay, 72 h drug exposure) is listed as 353 µM, the IC50 [5] is listed as 24 µM and the IC50 [6] is listed as 9.2 µM. The E1/2 [9, 15] was 532 mV, the Epa [9, 15] was 580 mV and the Epc [9, 15] was 484 mV. The ΔE [9, 15] was 96 mV.

For `O=C(Oc1ccc(-n2cccc2)cc1)[c-]1cccc1.[Fe+2].c1cc[cH-]c1` [Fc-CO2-Ph-4-Py, 4-(1H-pyrrol-1-yl)phenyl ferrocenecarboxylate], the “anti-proliferative activity (in words)” value ([12]; non-tumorigenic human breast epithelial cell line MCF-10A) is listed as “high anti-proliferative activity” and the “anti-proliferative activity (in words)” value ([6]; hormone-dependent breast cancer cell line MCF-7) is listed as “high anti-proliferative activity”.

With `Oc1ccc(-n2cccc2)cc1` [4-(1H-pyrrol-1yl)phenol] the IC50 ([2]; Homo sapiens, MCF7, 72 h) was 249 µM, the IC50 ([3]; Homo sapiens, MCF-10A, 72 h) was 553 µM and the IC50 ([4]; Homo sapiens, HT-29, 72 h) was 211 µM.

Molecule `O=C(O)[c-]1cccc1.O=C(O)[c-]1cccc1.[Fe+2]` [1-1′ferrocenedicarboxilic acid] has an IC50 [4, 13] of 410 µM.

With `COS(C)(=O)=O` [MMS, methyl methane sulphonate] the “% Binucleated cells (Mitotic rate)” value ([10]; 94.4 μM) was 28 (3) ^* % and the “Micronucleus (MNi) (mean ± SD)” value ([10]; 94.4 μM) was 62 (6) ^***.
